Reference: ChEMBL document CHEMBL1811801, “Structural modifications of quinolone-3-carboxylic acids with anti-HIV activity” (Bioorg Med Chem, 2011)

Tests used:
[1] = Selectivity index, ratio of CC50 for human C8166 cells to EC50 for HIV1 LAI 3B; type: toxicity, cell-based; conditions: read-out: Ratio CC50/EC50
[2] = Cytotoxicity against human C8166 cells by MTT assay; type: cell-based
How it was run: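 Uninfected C8166 cells exposed to compound; viability read by MTT assay. CC50 is the concentration lowering normal uninfected cell viability by 50%. Values are means of at least two separate experiments.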

[3] = system: Human immunodeficiency virus 1; experiment: Antiviral activity against HIV1 LAI 3B infected in human C8166 cells assessed as protection against virus-induced cytopathic effect by MTT assay; type: functional, organism-based; conditions: Human immunodeficiency virus 1, LAI 3B
How it was run: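 C8166 cells infected with wild-type HIV-1 (LAI strain IIIB); protection from viral cytopathogenicity read by MTT assay. EC50 is the concentration protecting cells against virus-induced cytopathogenicity by 50%. Values are means of at least two separate experiments.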

## CCCCn1cc(C(=O)O)c(=O)c2c(O)c(Cc3cccc(Cl)c3F)ccc21
[1]
  selectivity ratio: 2.47
[2]
  CC50: 19.9 µM
[3]
  EC50: 8.09 µM

## CC(C)Cn1cc(C(=O)O)c(=O)c2c(O)c(Cc3cccc(Cl)c3F)ccc21
[1]
  selectivity ratio: 5.63
[2]
  CC50: 19.5 µM
[3]
  EC50: 3.47 µM

## CCCCCn1cc(C(=O)O)c(=O)c2c(O)c(Cc3cccc(Cl)c3F)ccc21
[1]
  selectivity ratio: 1.7
[2]
  CC50: 39.9 µM
[3]
  EC50: 23.5 µM

## CC(C)[C@@H](CO)n1cc(C(=O)O)c(=O)c2c(O)c(Cc3cccc(Cl)c3F)ccc21
[1]
  selectivity ratio: 962
[2]
  CC50: 125 µM
[3]
  EC50: 0.13 µM

## O=C(O)c1cn(C2CCCCC2)c2ccc(Cc3cccc(Cl)c3F)c(O)c2c1=O
[1]
  selectivity ratio: 6.18
[2]
  CC50: 17.4 µM
[3]
  EC50: 2.81 µM

## CCCn1cc(C(=O)O)c(=O)c2c(O)c(Cc3cccc(Cl)c3F)ccc21
[1]
  selectivity ratio: 8.66
[2]
  CC50: 24.2 µM
[3]
  EC50: 2.79 µM

## O=C(O)c1cn(C2CC2)c2ccc(Cc3cccc(Cl)c3F)c(O)c2c1=O
[1]
  selectivity ratio: 19.5
[2]
  CC50: 39.1 µM
[3]
  EC50: 2.01 µM

## O=C(O)c1cn(C2CCCC2)c2ccc(Cc3cccc(Cl)c3F)c(O)c2c1=O
[1]
  selectivity ratio: 3.21
[2]
  CC50: 12.4 µM
[3]
  EC50: 3.87 µM

## CC(C)(C)n1cc(C(=O)O)c(=O)c2c(O)c(Cc3cccc(Cl)c3F)ccc21
[1]
  selectivity ratio: 88.3
[2]
  CC50: 400 µM
[3]
  EC50: 4.53 µM

## CCC(C)n1cc(C(=O)O)c(=O)c2c(O)c(Cc3cccc(Cl)c3F)ccc21 (stereo unspecified)
[1]
  selectivity ratio: 16.8
[2]
  CC50: 30.7 µM
[3]
  EC50: 1.83 µM

## CC(C)n1cc(C(=O)O)c(=O)c2c(O)c(Cc3cccc(Cl)c3F)ccc21
[1]
  selectivity ratio: 5.97
[2]
  CC50: 26.5 µM
[3]
  EC50: 4.44 µM

## COc1cc2c(cc1Cc1cccc(Cl)c1F)c(=O)c(C(=O)O)cn2[C@H](CO)C(C)C [ELVITEGRAVIR]
[1]
  selectivity ratio: 81900
[2]
  CC50: 17.2 µM
[3]
  EC50: 0.00021 µM
